# Bioassay records from PubChem.
# This is a sample that favours compounds with a hit; in the whole collection about 2.9% have one here.
# ABHD5-PLIN5 inh: inhibitors of human ABHD5-perilipin-5 interaction. Q00G26+Q8WTS1. actives 0.78% (n = 360,000). Split G. princeps luciferase complementation, luminescence, 4 h. inhibition, % at 4 µM;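 active = inhibition above the mean inhibition across every tested compound plus 3 SD, cut at about 22% in these data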;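 note: 0% = DMSO only wells and the 100% control is not disclosed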
# Target sequence (Q00G26 whole entry, looked up): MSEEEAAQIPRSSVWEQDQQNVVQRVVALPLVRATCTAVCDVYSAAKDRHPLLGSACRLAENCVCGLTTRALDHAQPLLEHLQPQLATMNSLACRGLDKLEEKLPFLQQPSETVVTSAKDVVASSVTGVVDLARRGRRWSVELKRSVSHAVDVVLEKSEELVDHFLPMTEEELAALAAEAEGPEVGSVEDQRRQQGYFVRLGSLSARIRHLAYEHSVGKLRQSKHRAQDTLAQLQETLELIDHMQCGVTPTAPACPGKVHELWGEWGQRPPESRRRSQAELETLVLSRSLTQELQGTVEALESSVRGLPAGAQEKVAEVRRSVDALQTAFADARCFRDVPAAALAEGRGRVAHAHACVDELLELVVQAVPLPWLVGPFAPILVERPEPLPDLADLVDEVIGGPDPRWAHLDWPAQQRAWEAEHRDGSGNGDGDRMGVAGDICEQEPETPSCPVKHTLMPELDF
# Target sequence (Q8WTS1 whole entry, looked up): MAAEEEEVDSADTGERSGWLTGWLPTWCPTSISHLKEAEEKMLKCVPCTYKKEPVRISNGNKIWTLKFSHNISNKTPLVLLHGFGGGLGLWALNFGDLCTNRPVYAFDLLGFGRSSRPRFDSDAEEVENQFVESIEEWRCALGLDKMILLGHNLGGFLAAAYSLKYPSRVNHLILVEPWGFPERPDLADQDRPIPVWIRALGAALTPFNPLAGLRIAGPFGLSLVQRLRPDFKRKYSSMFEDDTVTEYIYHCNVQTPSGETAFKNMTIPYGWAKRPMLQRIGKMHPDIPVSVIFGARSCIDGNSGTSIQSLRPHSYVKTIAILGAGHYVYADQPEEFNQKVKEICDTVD
# A3G deaminase: blocks human APOBEC3G single-stranded DNA deamination; Q9HC16; actives 0.28% (n = 330,000); inhibition, % at 20 µM; recombinant A3G, ssDNA deamination FAM/TAMRA fluorescence;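 active = inhibition of at least 40% at 20 µM, with no more than 30% in the related APOBEC3A deaminase screen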;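 note: plate controls were DMSO wells with A3G for no effect and wells lacking A3G enzyme for full effect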
# core dimer inh: HCV core protein dimerization inhibition | TR-FRET GST/Flag-core106 dimerization, 1536-well | inhibition, % at 5 µM | actives 0.33% (n = 300,000);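 active = inhibition above the mean of all tested compounds plus 3 SD, set per screening campaign, cut at about 45% in these data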
#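 System: GST-tagged and Flag-tagged HCV core protein residues 1-106 / Input: core106 proteins, GST 13.5 nM and Flag 17 nM / Buffer or medium: KF-containing HEPES buffer, pH 7.45, DTT, CHAPS, BSA / Probe or stimulus: Eu-anti-GST and XL665-anti-Flag labelled anti-tag antibodies / Schedule: 4 h, 22.5 °C incubation / Technique: TR-FRET 671 and 617 nm emission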
# APOBEC3A inh: inhibitors of human APOBEC3A DNA deaminase | P31941 | recombinant A3A, FAM/TAMRA ssDNA deamination fluorescence | inhibition, % at 20 µM | actives 0.41% (n = 330,000) | AID 493011;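 active = at least 40% inhibition at 20 µM here, with at most 30% in a related deaminase screen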;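 note: plate controls were A3A with DMSO for no effect and wells lacking A3A enzyme for full effect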
# PRMT1 inh: PRMT1 (human) inhibition, primary screen. Q99873. recombinant PRMT1, activity-based probe fluorescence polarization. inhibition, % at 2.79 µM. actives 1.3% (n = 370,000). AID 652257;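 active = inhibition above about 21% made by adding two undisclosed values, limit read from the data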
# NS3 helicase inh: blocks Hepatitis C virus NS3 helicase unwinding; NS3 helicase DNA unwinding, Cy5 molecular beacon fluorescence; inhibition, % at 10.9 µM; actives 0.56% (n = 290,000);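 active = inhibition above the mean of all tested compounds plus 3 SD, set per campaign, cut at about 35% in these data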;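 note: 0% = DMSO wells and 100% = thioflavine S control wells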
#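 Assay system – hepatitis C virus NS3 helicase domain fragment enzyme · Buffer or medium – MOPS pH 6.5, MgCl2, DTT, Tween20, BSA · Reagent – Cy5/quencher beacon DNA duplex and ATP to start · Compound – single 10.9 µM dose · Timing – 1 h at 25 °C · Technique – Cy5 beacon fluorescence read at start and 1 h · Measure – % inhibition of unwinding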
# An asterisk follows results filed as active; nt = no result given.
SMILES,ABHD5-PLIN5 inh,A3G deaminase,core dimer inh,APOBEC3A inh,PRMT1 inh,NS3 helicase inh
Nc1cc(=O)[nH]c(SCC(=O)N2N=C(c3ccc(Cl)cc3)CC2c2ccco2)n1 (stereo not drawn),4.7,-3.8,48.6*,-2.4,-1.8,24.1
COc1ccc(Cl)cc1C(=O)NC(=S)Nc1cc(-c2nc3ccccc3[nH]2)ccc1C,4.6,0.3,47.3*,-2.1,1.6,7.8
CCCCOc1cccc2c(=O)n(CC(=O)Nc3ccc4c(c3)OCCO4)ccc12,-3.8,nt,nt,nt,-1.6,nt
CCOC(=O)Cn1c(-c2ccccn2)nc2ccccc21,-2.0,-5.0,-1.4,-1.4,-4.3,-1.2
COc1ccc(Cl)cc1C(=O)NC(=S)Nc1nc(C)cc(C)n1,3.7,-4.2,2.4,-0.6,-2.8,nt
CCOC(=O)N[C@H](C(=O)N1CCC[C@H]1C(=O)NC1CCCC1)C1CCCCC1,nt,nt,nt,nt,3.0,nt
O=C(Nc1nnc(SCC(=O)N2CCOCC2)s1)C1CC(=O)N(c2ccc(F)cc2)C1 (stereo not drawn),-4.4,-4.9,53.3*,-1.4,7.5,23.1
Nc1nc2c(ncn2[C@@H]2O[C@H](C(=O)N[C@@H](Cc3ccccc3)C(=O)NCC3CCCCC3)[C@@H](O)[C@H]2O)c(=O)[nH]1,nt,nt,nt,nt,-1.1,nt
O=C(O)C1(c2ccccc2)CCN(S(=O)(=O)c2ccc(Cl)cc2)CC1,3.0,-0.3,5.8,2.2,3.6,2.1
COc1ccc(OC)c2sc(N(CCCN(C)C)C(=O)CCS(=O)(=O)c3ccccc3)nc12,39.5*,-3.9,-1.2,-2.2,10.7,nt
O=C(Nc1nccs1)c1cc(-c2ccco2)nc2ccccc12,5.1,nt,84.2*,nt,10.1,17.7
COc1ccc2c(c1)[C@@]1(NCCc3c1[nH]c1ccc(OC)cc31)C(=O)N2,nt,nt,nt,nt,-9.2,nt
COc1ccccc1CCNC(=O)CNC(=O)Cc1cccc2ccccc12,-1.2,-1.9,1.5,0.9,-4.9,-2.8
CCC(C)NS(=O)(=O)c1ccc(NC(=O)C2CCN(C(=O)c3ccco3)CC2)cc1 (stereo not drawn),4.1,-3.7,-0.9,-3.2,1.3,1.1
COC(=O)c1sc2nc(-c3ccccc3)c3c(c2c1N)CCCC3,3.1,-7.9,5.1,-4.4,-1.4,2.2
CN1c2ccccc2C(O)=C(C(=S)Nc2ccccc2)S1(=O)=O,-10.8,-0.8,7.7,-2.8,21.8*,5.9
Cc1cnc(C)c(Nc2nc(C(N)Cc3ccc(Cl)cc3)cs2)n1 (stereo not drawn),-0.2,nt,nt,nt,24.7*,nt
CCCCn1c(NC(=O)c2ccccc2)c(C#N)c2nc3ccccc3nc21,-49.5,nt,nt,nt,5.3,39.8*
Cc1cc(=O)oc2cc(OCC(=O)c3ccc4c(c3)NC(=O)CO4)ccc12,1.7,27.9,63.2*,11.4,-5.0,2.5
C=CCOC(=O)C1=C(C)NC(SCC(=O)Nc2nccs2)=C(C#N)C1c1cccs1 (stereo not drawn),-8.4,-4.3,49.0*,-1.8,1.2,-3.1
O=C(O)[C@H]1CCCC[C@H]1C(=O)Nc1ccc(S(=O)(=O)N2CCOCC2)cc1,-3.5,-0.2,-14.2,0.7,-2.2,-1.9
N=C1/C(=C\c2coc3ccc(O)cc3c2=O)C(=O)N=C2SC=CN12,4.6,2.1,8.2,18.4,30.9*,15.6
COc1ccc(S[C@]2(C(=O)N3CCCC3)CC(=O)N(c3ccsc3)[C@@H]2c2ccc(OC)cc2)cc1,nt,nt,nt,nt,1.7,nt
Cc1cc(NS(=O)(=O)c2ccc(NC(=O)/C=C/c3ccco3)cc2)nc(C)n1,-1.1,-3.5,-3.0,2.0,24.2*,14.6
CCc1nnc(NC(=O)CSc2sc3c(O)cc(=O)[nH]c3c2C#N)s1,0.0,53.7,-18.8,66.6,41.6*,16.7
SMILES,ABHD5-PLIN5 inh,A3G deaminase,core dimer inh,APOBEC3A inh,PRMT1 inh,NS3 helicase inh
Oc1ccc(N2CCN(Cc3cc4c(cc3Br)OCCO4)CC2)cc1,12.4,17.3,7.9,19.0,23.4*,-7.7
O=S(=O)(c1ccccc1)c1nc(-c2ccccc2)oc1NCc1cccnc1,11.0,-2.2,1.9,-0.4,-3.9,0.5
COc1ccc(CN2C[C@@H](CO)O[C@@H](n3cnc4c(NC5CCC5)ncnc43)C2)cc1,-3.2,nt,nt,nt,-3.0,nt
Cc1cccc(CCNC(=O)C2CC(O)CN2C(=O)Nc2ccccc2)c1 (stereo not drawn),-9.6,nt,nt,nt,-1.6,nt
CC(=O)Nc1ccc(S(=O)(=O)Nc2ccccc2C(=O)N2CCCCC2)cc1,-1.6,-3.2,-6.2,0.7,1.3,8.6
COc1ccc(C(=O)/C=C/c2ccc(N3CCCCC3)c([N+](=O)[O-])c2)cc1,16.8,0.4,2.7,-1.5,-0.5,-21.0
COCc1cc(CNC(=O)C2CCC(=O)N(Cc3ccccc3F)C2)[nH]n1 (stereo not drawn),-8.0,-0.5,-5.7,5.3,1.5,-1.2
Cc1nc2ccc([N+](=O)[O-])cc2nc1C,3.9,-2.6,-1.6,-0.5,2.0,8.5
COc1cccc(C=C2Cc3ccccc3C2=O)c1,22.6*,nt,nt,nt,1.4,nt
O=C(c1cc(Cl)cc(Cl)c1)N1CCC2CC1c1cc(N3CCCCC3)ccc12 (stereo not drawn),-4.1,nt,nt,nt,1.1,nt
Cc1[nH]c(=O)c(C(=O)/C=C/c2ccccc2F)c2c1CCCC2,50.9*,-4.8,13.9,-4.4,-3.9,-7.7
Cc1nnc(NC(=O)c2cc(-c3ccco3)nc3ccccc23)s1,4.2,51.6,78.0*,84.5,17.9,nt
O=C(NCc1ccco1)c1nc2nc(-c3cccs3)cc(C(F)(F)F)n2n1,12.7,20.1,20.3,22.7,23.1*,6.4
CC1(Oc2ccccc2-c2ccno2)CCN(Cc2csc3ccccc23)C1 (stereo not drawn),3.2,nt,nt,nt,3.4,nt
COC(=O)CCCCCCCCC(O)CN(C)C (stereo not drawn),-8.7,0.5,1.9,1.4,2.7,-5.6
O=C(c1ccccc1Cl)N1CCNCC1,4.5,-4.5,-9.8,13.9,0.4,7.9
CCN(Cc1ccccc1)c1ccc(N=Nc2nn(C)c(C)c2[N+](=O)[O-])cc1,9.0,-0.8,-12.2,3.3,-2.6,-10.5
CC(C)c1cc(C(C)C)c(S(=O)(=O)N2c3ccccc3[C@@]3(Br)C[C@H]4C(=O)N[C@@H](Cc5ccccc5)C(=O)N4[C@@H]23)c(C(C)C)c1,nt,0.2,46.0*,1.1,nt,nt
COC(=O)CS(=O)(=O)c1nnc([C@H](Cc2ccccc2)NC(=O)OC(C)(C)C)o1,56.5*,-8.4,-1.1,-3.4,12.6,17.0
CC1(C)CC(N2CCN(Cc3ccccc3)CC2)=CC(=[N+]2CCCCC2)C1,6.2,14.9,-5.3,32.2,-6.2,3.3
Cc1ccc(NS(=O)(=O)c2ccc(NC(=O)c3ccc(-c4ccccc4)cc3)cc2)c(C)c1,-2.5,1.3,46.4*,-1.7,-3.5,1.1
c1ccc(-c2nc(-c3ccco3)n3ccccc23)cc1,11.4,4.4,14.6,19.8,23.7*,19.6
COc1cccc2c1C(=O)CC1C2CCC2CC(=O)CCC21C (stereo not drawn),-4.1,0.5,-6.0,-0.7,2.9,nt
COc1ccc(Cc2c(-c3ccc(F)cc3)nc3cc(C)c(Br)c(C)n23)c(C)c1,-12.8,nt,nt,nt,0.5,nt
